How the values were obtained:
[1] = molecular target: T1, N-formyl peptide receptor 2 (Homo sapiens, UniProt P25090); experiment: Antagonist activity at human FPR2 transfected in human HL-60 cells assessed as inhibition of WKYMVM-induced intracellular calcium mobilization preincubated for 10 mins followed by WKYMVM addition measured every 5 seconds for 240 secs by Fluo-4-AM dye based fluorescence assay; format: functional, cell-based
T1 sequence (P25090 whole entry): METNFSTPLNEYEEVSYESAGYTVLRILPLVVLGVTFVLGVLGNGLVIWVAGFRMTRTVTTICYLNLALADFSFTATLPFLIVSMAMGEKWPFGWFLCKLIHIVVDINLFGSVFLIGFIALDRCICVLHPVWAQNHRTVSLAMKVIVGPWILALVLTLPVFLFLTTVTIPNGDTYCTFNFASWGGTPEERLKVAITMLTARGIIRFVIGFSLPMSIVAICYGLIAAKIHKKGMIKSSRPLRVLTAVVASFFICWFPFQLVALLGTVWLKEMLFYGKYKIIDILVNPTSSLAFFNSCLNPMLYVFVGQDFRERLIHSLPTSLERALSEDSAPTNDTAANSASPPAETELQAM
In short: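 Fluo-4-loaded FPR2-HL60 cells pre-incubated 10 min with compound (1% DMSO final), then challenged with 5 nM WKYMVM. Maximum change over baseline taken as response. IC50 by four-parameter logistic regression of at least 5–6 point curves.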

[2] = molecular target: T1, N-formyl peptide receptor 2; experiment: Agonist activity at human FPR2 transfected in human HL-60 cells assessed as increase in calcium mobilization measured every 5 seconds for 240 secs by Fluo-4-AM dye based fluorescence assay; format: functional, cell-based
[3] = Cytotoxicity against mouse N9 cells assessed as reduction in cell viability by measuring LDH release at 0.5 to 5 uM incubated for 24 hrs by LDH assay; format: toxicity, cell-based; conditions: n9, 24 h, dose 0.5-5 µM
In short: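 N9 cells (2 × 10^4/well) given compound at 0.5 or 5 μM, alone or with LPS (E. coli O111:B4, 100 ng/mL) added 30 min later, for 24 h at 37 °C. Released LDH measured in supernatant (30 min, room temperature, 490/630 nm). Expressed as % of untreated cells, mean ± SEM, at least three experiments in triplicate.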

[4] = Metabolic stability in rat liver microsomes assessed as compound remaining at 10 uM preincubated for 10 mins followed by NADPH addition and measured after 30 mins by HPLC analysis; format: ADME, Microsome; conditions: time 40 min, read-out: Stability
In short: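 Rat liver microsomes (1.0 mg/mL protein), compound 10 μM final in 100 mM potassium phosphate pH 7.4, pre-incubated 10 min at 37 °C, then NADPH regenerating system added. After 30 min, % parent remaining by HPLC-DAD (C18, MeOH/H2O 80:20) versus incubation without NADPH system.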

fMet-Leu-Phe receptor [5] = molecular target: T2, fMet-Leu-Phe receptor (Homo sapiens, UniProt P21462); experiment: Agonist activity at human FPR1 transfected in human HL-60 cells assessed as increase in calcium mobilization measured every 5 seconds for 240 secs by Fluo-4-AM dye based fluorescence assay; format: functional, cell-based
T2 sequence (P21462 whole entry): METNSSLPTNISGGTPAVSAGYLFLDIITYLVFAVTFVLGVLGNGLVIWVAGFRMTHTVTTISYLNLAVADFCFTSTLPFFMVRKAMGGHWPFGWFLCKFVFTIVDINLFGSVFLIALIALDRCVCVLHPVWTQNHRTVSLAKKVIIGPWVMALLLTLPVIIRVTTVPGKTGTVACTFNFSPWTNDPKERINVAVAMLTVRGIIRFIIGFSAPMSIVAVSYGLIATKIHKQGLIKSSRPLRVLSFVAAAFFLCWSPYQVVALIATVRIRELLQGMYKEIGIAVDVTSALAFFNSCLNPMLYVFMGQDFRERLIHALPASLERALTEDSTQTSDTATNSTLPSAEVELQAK

[6] = molecular target: T3, N-formyl peptide receptor 2 (Homo sapiens) (UniProt P25090); experiment: Agonist activity at human FPR2 transfected in HL-60 cells assessed as induction of intracellular calcium ions mobilization using WKYMVM as substrate preincubated for 10 mins followed by substrate addition and measured every 5 seconds for 240 secs by Fluo-4-AM dye based fluorescent assay relative to control; format: functional, cell-based; conditions: filed as agonist
T3 sequence (whole entry): T1 sequence (P25090 whole entry)

[7] = Cytotoxicity against mouse N9 cells assessed as reduction in cell viability incubated for 48 hrs by MTT assay; format: toxicity, cell-based
In short: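 MTT 0.5 mg/mL added for 3–4 h at 37 °C, formazan dissolved in DMSO/EtOH 1:1, absorbance read at 570 and 630 nm. Mean ± SD from at least two to three experiments in triplicate.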

fMet-Leu-Phe receptor [8] = molecular target: T2, fMet-Leu-Phe receptor; experiment: Antagonist activity at human FPR1 transfected in human HL-60 cells assessed as inhibition of fMLF-induced intracellular calcium mobilization preincubated for 10 mins followed by fMLF addition and measured every 5 seconds for 240 secs by Fluo-4-AM dye based fluorescence assay; format: functional, cell-based

Row | SMILES | IC50 [1] [nM] | EC50 [2] [nM] | remaining at 0.5 h, 10 µM [4] [%] | EC50 (fMet-Leu-Phe receptor [5]) [nM] | Efficacy [6] [%] | IC50 (fMet-Leu-Phe receptor [8]) [nM] | Activity [3] | EC50 at 48 h [7] [nM]
1 | CC1(C)CN(C(=O)[C@H](Cc2ccc(C#N)cc2)NC(=O)Nc2ccc(F)cc2)c2ccccc21 | 2700 | 2300 | – | – | – | – | – | –
2 | N#Cc1ccc(C[C@@H](NC(=O)Nc2ccc(F)cc2)C(=O)N2CCc3cccnc32)cc1 | 1200 | 1100 | 10 | – | – | – | – | –
3 | N#Cc1ccc(C[C@@H](NC(=O)Nc2ccc(F)cc2)C(=O)N2CCc3ccccc32)cc1 | 3900 | 5600 | 14 | – | – | – | – | –
4 | N#Cc1ccc(C[C@@H](NC(=O)Nc2ccc(F)cc2)C(=O)N2CCc3ccc(F)cc32)cc1 | – | – | 28 | – | – | – | Toxic | –
5 | CC1(C)CN(C(=O)[C@@H](Cc2ccc(C#N)cc2)NC(=O)Nc2ccc(F)cc2)c2ccccc21 | 16400 | 6900 | 65 | – | – | – | – | –
6 | N#Cc1ccc(C[C@@H](NC(=O)Nc2ccc(F)cc2)C(=O)N2CCc3ccccc3C2)cc1 | 3500 | 1300 | 4 | – | – | – | – | –
7 | N#Cc1ccc(C[C@H](NC(=O)Nc2ccc(F)cc2)C(=O)N2Cc3ccc(F)cc3C2)cc1 | 4400 | 1700 | – | 3300 | 70 | – | – | 18200
8 | N#Cc1ccc(C[C@@H](NC(=O)Nc2ccc(F)cc2)C(=O)N2Cc3ccc(F)cc3C2)cc1 | – | 7200 | 72 | 5600 | 45 | – | – | 9440
9 | N#Cc1ccc(C[C@H](NC(=O)Nc2ccc(F)cc2)C(=O)NCC2(c3ccc(F)c(Cl)c3)CC2)cc1 | – | – | – | – | – | – | Non-Toxic | 3260
10 | CC1(C)CN(C(=O)[C@H](Cc2ccc(C#N)cc2)NC(=O)Nc2ccc(F)cc2)Cc2cc(F)ccc21 | 600 | 1600 | 34 | – | – | – | – | –
11 | N#Cc1ccc(C[C@@H](NC(=O)Nc2ccc(F)cc2)C(=O)N2Cc3ccccc3C2)cc1 | – | 19300 | 15 | – | – | – | – | –
12 | N#Cc1ccc(C[C@H](NC(=O)Nc2ccc(F)cc2)C(=O)N2CCCCC2)cc1 | 12000 | 980 | – | – | – | – | – | –
13 | N#Cc1ccc(C[C@@H](NC(=O)Nc2ccc(F)cc2)C(=O)N2CCCCC2)cc1 | 49300 | 13400 | 25 | – | – | – | – | –

More lines, in order of falling EC50 [2], values ahead:

Row | IC50 [1] [nM] | EC50 [2] [nM] | remaining at 0.5 h, 10 µM [4] [%] | EC50 (fMet-Leu-Phe receptor [5]) [nM] | Efficacy [6] [%] | IC50 (fMet-Leu-Phe receptor [8]) [nM] | SMILES | Activity [3] | EC50 at 48 h [7] [nM]
14 | 240 | 620 | 14 | – | – | – | N#Cc1ccc(C[C@@H](NC(=O)Nc2ccc(F)cc2)C(=O)N2CCc3ccc(F)cc3C2)cc1 | – | –
15 | 260 | 450 | 8 | – | – | – | N#Cc1ccc(C[C@H](NC(=O)Nc2ccc(F)cc2)C(=O)N2CCc3ccc(F)cc3C2)cc1 | – | –
16 | 3400 | 410 | – | 1800 | 90 | – | N#Cc1ccc(C[C@@H](NC(=O)Nc2ccc(F)cc2)C(=O)N2CCc3cc(F)ccc32)cc1 | – | 23800
17 | 4400 | 340 | 31 | – | – | – | N#Cc1ccc(C[C@H](NC(=O)Nc2ccc(F)cc2)C(=O)N2Cc3ccccc3C2)cc1 | Non-Toxic | –
18 | 12 | 250 | 7 | 440 | 175 | 17400 | N#Cc1ccc(C[C@@H](NC(=O)Nc2ccc(F)cc2)C(=O)N2CCCc3ccccc32)cc1 | – | 13700
19 | 30 | 240 | 6 | – | – | – | N#Cc1ccc(C[C@H](NC(=O)Nc2ccc(F)cc2)C(=O)N2CCc3ccccc3C2)cc1 | Non-Toxic | –
20 | 210 | 160 | 19 | 4800 | 110 | – | N#Cc1ccc(C[C@H](NC(=O)Nc2ccc(F)cc2)C(=O)N2CCc3cc(F)ccc32)cc1 | Non-Toxic | 29400
21 | 140 | 160 | 14 | – | – | – | N#Cc1ccc(C[C@H](NC(=O)Nc2ccc(F)cc2)C(=O)N2CCc3cccnc32)cc1 | – | –

Source: ChEMBL document CHEMBL5154784, “Design, Synthesis, Biological Evaluation, and Computational Studies of Novel Ureidopropanamides as Formyl Peptide Receptor 2 (FPR2) Agonists to Target the Resolution of Inflammation in Central Nervous System Disorders” (J Med Chem, 2022)
